The conditions of data set [1]: dogs with HAC; ref other studies; cited from earlier work.
Data set [2] in a line: Echocardiography, blood pressure and heart rate before and after sedation. Type of data set: in vivo, cats. The following applies: ten minutes after sedation.
Another data set has as its system feline liver organoids. Briefly: Lipid accumulation in liver organoids exposed to free fatty acids. Conditions: LD540, flow cytometry. Type of data set: cell-based, cats. An outline of the steps: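 Feline liver organoids were incubated with vehicle or free fatty acids and stained with the lipophilic dye LD540. Fluorescence was quantified by flow cytometry. β-oxidation of excess fatty acids was probed with a CPT-1 inhibitor and with L-carnitine supplementation.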

A short description of data set [3]: Serum MMA after oral versus parenteral cobalamin in dogs with CE. Type of data set: in vivo.
Data set [4] is described as follows: Laryngoscopy with doxapram stimulation in dogs with brachycephalic syndrome. Type of data set: in vivo.
The next data set has as its system Troglostrongylus brevior. The experiment in a line: Anthelmintic treatment of feline lungworm infection. Type of data set: in vivo, cats. Conditions: single administration; moxidectin n = 2, emodepside n = 1.
For another data set, the system named is T. brevior/A. abstrusus. The experiment in a line: Anthelmintic treatment of feline lungworm infection. The following applies: for time to being healthy: five of six cats. Type of data set: in vivo, cats. An outline of the steps: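 Cats with natural Troglostrongylus brevior/Aelurostrongylus abstrusus co-infection were treated with one of: single topical emodepside (n = 1), single oral milbemycin oxime (n = 2), or moxidectin given two (n = 2) or three (n = 1) times. Clinical course and time to recovery were followed.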

For the next data set, the system named is Capillaria aerophila. The experiment in a line: Anthelmintic treatment of feline lungworm infection. The following applies: single administration, one cat. Type of data set: in vivo, cats.
Data set [5] is described as follows: Management of Addisonian crisis. Type of data set: in vivo, dogs. The following applies: for outcome: HSS CRI 0.3 to 0.625 mg/kg/h (n = 7), dexamethasone IV 0.05 to 0.3 mg/kg (n = 8).
Data set [6] is described as follows: Oral torasemide in cats with CHF. Type of data set: in vivo. The procedure, abridged:
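Cats with CHF, previously on furosemide (median 6 mg/kg/24 h), were switched to oral torasemide. The median starting dose was 0.5 mg/kg/24 h (range 0.1–0.75), given once daily or split twice daily. Renal values and potassium were rechecked at follow-up.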

Data set [7] is described as follows: Transcutaneous ICG plasma disappearance rate. Type of data set: in vivo, dogs. An outline of the steps: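 Healthy dogs received indocyanine green 0.5 mg/kg IV daily on three days. The plasma disappearance rate was read transcutaneously with a monitor probe, and the intrasubject coefficient of variation was calculated from the daily values.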
For data set [8] the following is noted: ref previously reported data; cited from earlier work.
The target in data set [9] is T1, serum angiotensin‐converting enzyme (ACE) (Canis lupus familiaris, UniProt A0A8I3S3I6).
T1 sequence (A0A8I3S3I6 31-1241): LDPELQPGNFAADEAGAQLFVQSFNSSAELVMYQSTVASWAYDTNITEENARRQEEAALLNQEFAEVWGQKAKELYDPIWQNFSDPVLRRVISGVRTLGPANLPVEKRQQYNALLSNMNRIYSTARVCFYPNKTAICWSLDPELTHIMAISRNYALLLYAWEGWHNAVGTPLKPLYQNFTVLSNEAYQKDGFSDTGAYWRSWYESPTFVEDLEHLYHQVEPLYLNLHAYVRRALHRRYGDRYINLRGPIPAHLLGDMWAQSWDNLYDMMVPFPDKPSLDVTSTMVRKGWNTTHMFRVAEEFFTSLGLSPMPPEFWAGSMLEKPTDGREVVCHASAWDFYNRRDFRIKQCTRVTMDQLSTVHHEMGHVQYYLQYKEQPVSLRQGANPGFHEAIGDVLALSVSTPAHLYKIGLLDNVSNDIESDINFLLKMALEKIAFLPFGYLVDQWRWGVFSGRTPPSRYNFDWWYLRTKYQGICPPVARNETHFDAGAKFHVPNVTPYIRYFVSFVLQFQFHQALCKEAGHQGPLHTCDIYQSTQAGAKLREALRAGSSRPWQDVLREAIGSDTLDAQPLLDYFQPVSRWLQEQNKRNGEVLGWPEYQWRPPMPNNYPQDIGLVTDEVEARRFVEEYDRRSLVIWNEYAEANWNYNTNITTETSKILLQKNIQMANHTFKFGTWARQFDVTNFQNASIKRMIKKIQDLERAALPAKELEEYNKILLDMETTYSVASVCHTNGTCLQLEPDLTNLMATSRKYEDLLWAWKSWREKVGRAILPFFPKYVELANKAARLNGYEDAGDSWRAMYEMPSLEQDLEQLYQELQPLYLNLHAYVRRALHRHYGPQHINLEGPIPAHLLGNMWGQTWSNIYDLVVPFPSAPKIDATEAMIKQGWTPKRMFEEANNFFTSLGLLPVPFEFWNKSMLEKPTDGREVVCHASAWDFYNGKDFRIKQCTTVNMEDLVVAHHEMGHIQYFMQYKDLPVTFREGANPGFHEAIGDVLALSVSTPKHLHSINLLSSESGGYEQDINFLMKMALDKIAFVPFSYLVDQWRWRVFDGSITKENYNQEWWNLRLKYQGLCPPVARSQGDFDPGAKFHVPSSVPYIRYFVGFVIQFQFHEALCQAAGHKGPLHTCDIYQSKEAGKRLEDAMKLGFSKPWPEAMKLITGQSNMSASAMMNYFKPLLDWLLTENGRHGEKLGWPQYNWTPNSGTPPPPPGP
The experiment in a line: Serum ACE activity after benazepril with or without pimobendan. Type of data set: in vivo, dogs. The following applies: for serum ACE activity versus baseline: days 1 and 15. An outline of the steps: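 In a prospective, randomised, parallel-group design, 48 healthy beagles were split into four groups: placebo twice daily; benazepril 0.5 mg/kg once each morning; benazepril 0.25 mg/kg twice daily; or benazepril 0.25 mg/kg plus pimobendan 0.125 mg/kg, both twice daily. Dosing was oral for 15 days. Serum ACE was assayed radio-enzymatically at baseline, at 12 post-dose times on day 1, and on day 15 (steady state).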

The nature of data set [10]: Cortisol monitoring in dogs with hyperadrenocorticism on trilostane. Type of data set: in vivo. The procedure, abridged: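 Multicentre open-label prospective study in dogs with hyperadrenocorticism on trilostane. Serum cortisol was measured pre-trilostane, 3 h post-trilostane, and 1 h post-ACTH stimulation.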
Data set [11] relates to Aelurostrongylus abstrusus; Angiostrongylus vasorum. The experiment in a line: Lungworm infection in cats and dogs in Rome treated with fenbendazole. Type of data set: in vivo. An outline of the steps:
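Animals were diagnosed by faecal testing, BAL, lung cytology or post mortem. All received fenbendazole 50 mg/kg for 3 weeks, with further therapy according to clinical status; outcome was recorded.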

The subject of data set [12] is bacteria isolated from urinary cultures. The experiment in a line: Urine culture sensitivity in dogs with DM and/or HAC. Type of data set: cell-based.
A further data set relates to E.Coli. The experiment in a line: Cat with E.coli associated granulomatous colitis. Type of data set: in vivo.
For the next data set, the system named is Leishmania infantum. The experiment in a line: Randomized allopurinol‐controlled trial in dogs with clinical leishmaniosis. Type of data set: in vivo. The following applies: bone marrow; with MGA.
The nature of data set [13]: Sedation of dogs with stage B2 MMVD. Type of data set: in vivo.

Where two headings read alike, the source gives them in different places.

For `Clc1ccc(C(c2ccccc2Cl)C(Cl)Cl)cc1` (stereo not drawn) [mitotane], the mean survival time in data set [1] was 985 ± 57 days.
As for dexmedetomidine and buprenorphine, the “IVSd, IVSs, LVPWd, LVPWs, Ao, La/Ao, pulmonic acceleration time” value in [2] was “did not differ pre‐ and post‐sedation”. For the same compound, the “LVIDd, LVIDs, RVIDd, LA, pulmonic deceleration time, SBP, DBP, MAP” value in data set [2] (50 cats, P ≤ 0.022) is recorded as “increased after sedation”. Also, the “Vmax Ao, Vmax A pulm, FS, AT/DT and HR” value in data set [2] (P < 0.0001) is “decreased after sedation”.
With `C[N+](C)(C)C[C@H](O)CC(=O)[O-]` [L‐carnitine], the “lipid accumulation under excess FFA” value with feline liver organoids was “attenuated”.
For the compound `C/C1=C2/[N-][C@H]([C@H](CC(N)=O)[C@@]2(C)CCC(=O)NC[C@@H](C)OP(=O)([O-])O[C@H]2[C@@H](O)[C@@H](n3cnc4cc(C)c(C)cc43)O[C@@H]2CO)[C@]2(C)N=C(/C(C)=C3N=C(/C=C4N=C1[C@@H](CCC(N)=O)C\4(C)C)[C@@H](CCC(N)=O)[C@]\3(C)CC(N)=O)[C@@H](CCC(N)=O)[C@]2(C)CC(N)=O.[Co]` [cbl, Cobalamin], the “median serum MMA” value in data set [3] (PE, 4 weeks, range 377–932, initial 934, n = 17) amounted to 724 mmol/L; in [3] (PE, 12 weeks, range 349–1145, n = 13), 671 mmol/L; in [3] (PO, 4 weeks, range 386–1465, initial 923, GC‐MS, n = 19) it was 672 mmol/L; in data set [3] (PO, 12 weeks, range 450–1221, n = 16), 735 mmol/L.
With `CCN1CC(CCN2CCOCC2)C(c2ccccc2)(c2ccccc2)C1=O.Cl` (stereo not drawn) [Dxp, doxapram hydrochloride], the “mean degree of laryngeal collapse (0 to 3)” value in [4] (after 1.1 mg/kg IV, before 1.64 [0–3], P < 0.001, 26 dogs) was 1.07 [0–3]. Moreover, the laryngeal abduction result in [4] (after injection) was “significant abduction of laryngeal cartilages could be observed in all dogs”.
For `CCOC(=O)[C@@]1(CCCCCCOc2ccc(Cl)cc2)CO1` [etomoxir], in the data set with feline liver organoids, the “lipid accumulation under excess FFA” value was “enhanced”.
With `CO/N=C1\C[C@]2(C[C@@H]3C[C@@H](C/C=C(\C)C[C@@H](C)/C=C/C=C4\CO[C@@H]5[C@H](O)C(C)=C[C@@H](C(=O)O3)[C@]45O)O2)O[C@H](/C(C)=C/C(C)C)[C@H]1C` [moxidectin], the time to recovery in the data set with Troglostrongylus brevior is 14 to 42 days. Besides, the “time to being healthy” value with T. brevior/A. abstrusus was in the range of 14 to 42 days.
For the compound eprinomectin, the outcome with Capillaria aerophila is reported as “healthy after two weeks”.
Take `C[C@]12CCC(=O)C=C1CC[C@@H]1[C@@H]2[C@@H](O)C[C@@]2(C)[C@H]1CC[C@]2(O)C(=O)COC(=O)CCC(=O)O` [HSS, hydrocortisone sodium succinate]: in data set [5], the outcome is “all patients surviving to discharge”. Further, the “median time for Na+ concentration to normalise” value in [5] (group A (HSS) versus group B (dexamethasone), P = 0.0424) is listed as “significantly shorter in group A compared to group B”.
For `Cc1cccc(Nc2ccncc2S(=O)(=O)NC(=O)NC(C)C)c1` [torasemide], in [6] (in vivo), the “main adverse clinical effect” value was “worsening azotaemia” and the tolerability entry was “tolerated by this population of cats with CHF”. In addition, in data set [6] (range 7–177 d, 11 cats), the “median survival time after commencing torasemide” value was 48 days.
As to `CC1(C)C(/C=C/C=C/C=C/C=C2\N(CCCCS(=O)(=O)O)c3ccc4ccccc4c3C2(C)C)=[N+](CCCCS(=O)(=O)[O-])c2ccc3ccccc3c21` [ICG, Indocyanine green], the “mean ICG‐PDR” value in [7] (day one, 0.5 mg/kg IV, six healthy Beagles, transcutaneous) is reported as 7.8 ± 3.4 %/min; in data set [7] (day three), 7.9 ± 2.6 %/min; in data set [7] (day two) it was 8.8 ± 3.7 %/min; in [8], 7.79 ± 3.3 %/min. Also, in data set [7] (dog, in vivo), the “highest individual %CV” value was found to be 52.5%. In data set [7] (three consecutive days), the “mean intrasubject %CV of ICG‐PDR” value came out at 35.9 ± 16.8%.
Consider `CCOC(=O)[C@H](CCc1ccccc1)N[C@H]1CCc2ccccc2N(CC(=O)O)C1=O` [benazepril], for which the “serum ACE activity versus baseline” value in data set [9] (group B, 0.5 mg/kg once daily PO) is “significant reductions in serum ACE activity compared to baseline”; in data set [9] (group C, 0.25 mg/kg twice daily PO) it was “significant reductions in serum ACE activity compared to baseline”. For the same compound, the “0.25 mg/kg twice daily compared to 0.5 mg/kg once daily” value in [9] (non‐inferiority shown) is reported as “equivalent inhibition of serum ACE activity”.
Turning to `C[C@@H]1C[C@H]2[C@@H]3CCC4=CC(=O)C=C[C@]4(C)[C@@]3(F)[C@@H](O)C[C@]2(C)[C@@]1(O)C(=O)CO` [dexamethasone], the outcome in data set [5] is recorded as “all patients surviving to discharge”.
Consider milbemycin oxime, for which the “time to being healthy” value in the data set on T. brevior/A. abstrusus lay in the range of 14 to 42 days. The fatal outcome in the data set with T. brevior/A. abstrusus (one of two cats on single oral dose) is given as “died after an acute onset of dyspnoea”.
As to `C[C@]12CC[C@H]3[C@@H](CC[C@@]45O[C@@H]4C(O)=C(C#N)C[C@]35C)[C@@H]1CC[C@@H]2O` [trilostane], the mean survival time in data set [1] was 1051 ± 78 days. Besides, the “median cortisol pre‐trilostane” value in [10] (21 dogs, 45 pairs on same dose) was 114.0 nmol/L. Further, the “median cortisol 1 hour post‐ACTH stimulation” value in data set [10] (dog, in vivo) was 110.0 nmol/L. For the same compound, in data set [10] (significantly lower than the other two), the “median cortisol 3 hours post‐trilostane” value was 53.5 nmol/L.
As for `COC(=O)Nc1nc2ccc(Sc3ccccc3)cc2[nH]1` [fenbendazole], the outcome in dogs in data set [11] (50 mg/kg for 3 weeks plus other therapy, 21 dogs) is given as “Five dogs died; the others recovered”. In addition, the outcome in cats in data set [11] (50 mg/kg for 3 weeks, 20 cats) was “fully recovered”.
Consider `CCN1CCN(c2cc3c(cc2F)c(=O)c(C(=O)O)cn3C2CC2)CC1` [enrofloxacin], for which the bacterial resistance in [12] is 38%. The clinical response entry with E.Coli (5 mg/kg SID for 6 weeks, one cat) is reported as “complete resolution of clinical signs”. In the data set with E.Coli (to date), this compound registered a remission sustained of 4 months.
For the compound `Oc1ncnc2[nH]ncc12` [allopurinol], in the data set on Leishmania infantum, the “parasite load by RT‐QPCR” value is reported as “significantly reduced parasite load”.
On to `Cc1cccc(C(C)c2cnc[nH]2)c1C` (stereo not drawn) [M group, medetomidine], for which the “regurgitant jet area (ARJ/LAA)” value in data set [13] (T1, 30 minutes after medetomidine, n = 8 per group) is recorded as “significantly decreased”. For the same compound, in data set [13] (T1, P < 0.05), the “body weight‐indexed LVIDs” value was “increased” and the shortening fraction entry is listed as “decreased”.

These data come from paper PMC5259643 (Journal of Veterinary Internal Medicine, 2017).
